According to ChEMBL document CHEMBL4138139, “Discovery of VU6005649, a CNS Penetrant mGlu7/8 Receptor PAM Derived from a Series of Pyrazolo[1,5-a]pyrimidines” (ACS Med Chem Lett, 2017):
The source made the active and inactive calls. The calls are words filed in the database; no cut-off is given here.

Key:
[1] = target: Kappa-type opioid receptor (Homo sapiens) (UniProt P41145); assay: Displacement of [3H] diprenorphine from recombinant human kappa opioid receptor expressed in HEK293 cell membranes at 10 uM after 60 mins by scintillation counting method relative to control
Summary of the method: (§1)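 Single-concentration screen at 10 μM in an outsourced profiling panel of 68 GPCRs, ion channels and transporters. Activity read out as percent inhibition of specific radioligand binding.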

[2] = target: T1, Glutamate NMDA receptor (Rattus norvegicus) (UniProt P35439+Q00959+Q00960+Q00961+Q62645+Q8VHN2+Q9R1M7); assay: Displacement of [3H] CGP-39653 from NMDA in Wistar rat cerebral cortical membranes at 10 uM measured after 20 mins by scintillation counting method relative to control; summary of the method: as §1
[3] = target: Endothelin receptor type B (Homo sapiens) (UniProt P24530); assay: Displacement of [125I] endothelin-1 from recombinant human ETB receptor expressed in CHOK1 cell membranes at 10 uM after 120 mins by scintillation counting method relative to control; summary of the method: as §1
[4] = target: Prostaglandin E2 receptor EP4 subtype (Homo sapiens) (UniProt P35408); assay: Displacement of [3H] prostaglandin E2 from recombinant human EP4 receptor expressed in rat Chem1 cell membranes at 10 uM measured after 120 mins by scintillation counting method relative to control; summary of the method: as §1
[5] = target: Alpha-1A adrenergic receptor (Rattus norvegicus) (UniProt P43140); assay: Displacement of [3H] prazosin from Wistar rat alpha1a receptor at 10 uM measured after 60 mins by scintillation counting method relative to control; summary of the method: as §1
[6] = target: Epidermal growth factor receptor (Homo sapiens) (UniProt P00533); assay: Displacement of [125I] EGF from EGFR in human A431 cells at 10 uM after 60 mins by scintillation counting method relative to control; format: cell-based; summary of the method: as §1
Rattus norvegicus [7] = species on record: Rattus norvegicus; assay: Displacement of [125I] triiodothyronine from thyroid hormone receptor in Sprague-Dawley rat liver membranes at 10 uM after 18 hrs by scintillation counting method relative to control; format: cell membranes; conditions: Membrane; summary of the method: as §1
[8] = target: Muscarinic acetylcholine receptor M1 (Homo sapiens) (UniProt P11229); assay: Displacement of [3H] N-methylscopolamine from recombinant human M1 receptor expressed in CHOK1 cell membranes at 10 uM after 120 mins by scintillation counting method relative to control; summary of the method: as §1
[9] = target: Melatonin receptor type 1A (Homo sapiens) (UniProt P48039); assay: Inhibition of human MT1 receptor at 10 uM relative to control
Summary of the method: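 Single-concentration screen at 10 μM within a commercial lead-profiling panel of 68 GPCRs, ion channels and transporters. Activity read as percent inhibition of specific radioligand binding to each target.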

[10] = target: Cannabinoid receptor 1 (Homo sapiens) (UniProt P21554); assay: Displacement of [3H] SR141716A from recombinant human CB1 receptor expressed in rat Chem1 cell membranes at 10 uM measured after 90 mins by scintillation counting method relative to control; summary of the method: as §1
[11] = target: B2 bradykinin receptor (Homo sapiens) (UniProt P30411); assay: Displacement of [3H] bradykinin from recombinant human bradykinin B2 receptor expressed in rat Chem1 cell membranes at 10 uM measured after 60 mins by scintillation counting method relative to control; summary of the method: as §1
[12] = target: Alpha-1D adrenergic receptor (Homo sapiens) (UniProt P25100); assay: Displacement of [3H] prazosin from recombinant human alpha1d receptor expressed in HEK293 cell membranes at 10 uM measured after 60 mins by scintillation counting method relative to control; summary of the method: as §1
[13] = target: T2, Metabotropic glutamate receptor 5 (Rattus norvegicus, UniProt P31424); assay: Positive allosteric modulation of rat mGlu5 receptor expressed in HEK cells assessed as increase in glutamate-induced calcium flux incubated for 142 secs followed by glutamate addition measured after 120 secs by Fluo4-AM dye based fluorescence assay; format: functional, cell-based
Rattus norvegicus [14] = species on record: Rattus norvegicus; assay: Displacement of [3H] GABA from GABA transporter in Wistar rat cerebral cortical membranes at 10 uM measured after 20 mins by scintillation counting method relative to control; summary of the method: as §1
[15] = target: Acetylcholine receptor subunit alpha (Homo sapiens) (UniProt P02708); assay: Displacement of [125I] alpha-Bungarotoxin from alpha1 nAChR in human rhabdomyosarcoma cell membranes at 10 uM after 120 mins by scintillation counting method relative to control; summary of the method: as §1
Mus musculus = species on record: Mus musculus; assay: Displacement of [3H] PDBu from phorbol ester receptor in ICR mouse brain membranes at 10 uM after 60 mins by scintillation counting method relative to control; format: cell membranes; conditions: Membrane; summary of the method: as §1
[16] = target: T2, Metabotropic glutamate receptor 5; assay: Negative allosteric modulation of rat mGlu5 receptor expressed in HEK cells assessed as decrease in glutamate-induced thallium flux incubated for 142 secs followed by glutamate addition measured after 120 secs by Fluo4-AM dye based fluorescence assay; format: functional, cell-based
[17] = target: Histamine H3 receptor (Homo sapiens) (UniProt Q9Y5N1); assay: Displacement of [3H] N-alpha-methylhistamine from recombinant human H3 receptor expressed in CHOK1 cell membranes at 10 uM after 120 mins by scintillation counting method relative to control; summary of the method: as §1
[18] = target: D(1A) dopamine receptor (Homo sapiens) (UniProt P21728); assay: Displacement of [3H] SCH-23390 from recombinant human D1 receptor expressed in CHO cell membranes at 10 uM after 120 mins by scintillation counting method relative to control; summary of the method: as §1
Rattus norvegicus [19] = species on record: Rattus norvegicus; assay: Time at which total brain concentration stays above in vitro mGlu7 EC50 in rat; format: ADME, organism-based; conditions: in vivo
Rattus norvegicus [20] = assay: Antipsychotic activity in rat assessed as inhibition of amphetamine-induced hyperlocomotion at 30 mg/kg, ip; format: functional, organism-based
Summary of the method: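 Rats given 30 mg/kg IP in 10% Tween 80/H2O, challenged with amphetamine 0.75 mg/kg s.c.; locomotor activity measured.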

[21] = target: Sodium-dependent noradrenaline transporter (Homo sapiens) (UniProt P23975); assay: Displacement of [125I] RTI-55 from full length human recombinant NET expressed in MDCK cell membranes at 10 uM after 180 mins by scintillation counting method relative to control; summary of the method: as §1
Cytochrome P450 2C9 = Cytochrome P450 2C9 (Homo sapiens, UniProt P11712); assay: Inhibition of CYP2C9 in human liver microsomes using diclofenac as substrate preincubated for 15 mins followed by NADPH addition measured after 8 mins by LC-MS/MS analysis; format: ADME
[22] = target: Muscarinic acetylcholine receptor M2 (Homo sapiens) (UniProt P08172); assay: Displacement of [3H] N-methylscopolamine from recombinant human M2 receptor expressed in CHOK1 cell membranes at 10 uM after 120 mins by scintillation counting method relative to control; summary of the method: as §1
[23] = target: Adenosine receptor A3 (Homo sapiens) (UniProt P0DMS8); assay: Displacement of [125I] AB-MECA from full length human recombinant A3 receptor expressed in CHOK1 cell membranes at 10 uM after 60 mins by scintillation counting method relative to control; summary of the method: as §1
[24] = target: T1, Glutamate NMDA receptor (Rattus norvegicus); assay: Displacement of [3H] TCP from glutamate NMDA receptor phencyclidine binding site in Wistar rat cerebral cortical membrane at 10 uM after 45 mins by scintillation counting method relative to control; summary of the method: as §1
[25] = target: L-type calcium channel, dihydropyridine site (Rattus norvegicus, UniProt P22002+P27732+Q02485); assay: Inhibition of rat L-type calcium channel dihydropyridine site at 10 uM relative to control; format: protein assay
Mesocricetus auratus = species on record: Mesocricetus auratus; assay: Displacement of [3H] glyburide from KATP in syrian hamster HIT-T15 cell membranes at 10 uM after 120 mins by scintillation counting method relative to control; summary of the method: as §1

T2 sequence (P31424 whole entry): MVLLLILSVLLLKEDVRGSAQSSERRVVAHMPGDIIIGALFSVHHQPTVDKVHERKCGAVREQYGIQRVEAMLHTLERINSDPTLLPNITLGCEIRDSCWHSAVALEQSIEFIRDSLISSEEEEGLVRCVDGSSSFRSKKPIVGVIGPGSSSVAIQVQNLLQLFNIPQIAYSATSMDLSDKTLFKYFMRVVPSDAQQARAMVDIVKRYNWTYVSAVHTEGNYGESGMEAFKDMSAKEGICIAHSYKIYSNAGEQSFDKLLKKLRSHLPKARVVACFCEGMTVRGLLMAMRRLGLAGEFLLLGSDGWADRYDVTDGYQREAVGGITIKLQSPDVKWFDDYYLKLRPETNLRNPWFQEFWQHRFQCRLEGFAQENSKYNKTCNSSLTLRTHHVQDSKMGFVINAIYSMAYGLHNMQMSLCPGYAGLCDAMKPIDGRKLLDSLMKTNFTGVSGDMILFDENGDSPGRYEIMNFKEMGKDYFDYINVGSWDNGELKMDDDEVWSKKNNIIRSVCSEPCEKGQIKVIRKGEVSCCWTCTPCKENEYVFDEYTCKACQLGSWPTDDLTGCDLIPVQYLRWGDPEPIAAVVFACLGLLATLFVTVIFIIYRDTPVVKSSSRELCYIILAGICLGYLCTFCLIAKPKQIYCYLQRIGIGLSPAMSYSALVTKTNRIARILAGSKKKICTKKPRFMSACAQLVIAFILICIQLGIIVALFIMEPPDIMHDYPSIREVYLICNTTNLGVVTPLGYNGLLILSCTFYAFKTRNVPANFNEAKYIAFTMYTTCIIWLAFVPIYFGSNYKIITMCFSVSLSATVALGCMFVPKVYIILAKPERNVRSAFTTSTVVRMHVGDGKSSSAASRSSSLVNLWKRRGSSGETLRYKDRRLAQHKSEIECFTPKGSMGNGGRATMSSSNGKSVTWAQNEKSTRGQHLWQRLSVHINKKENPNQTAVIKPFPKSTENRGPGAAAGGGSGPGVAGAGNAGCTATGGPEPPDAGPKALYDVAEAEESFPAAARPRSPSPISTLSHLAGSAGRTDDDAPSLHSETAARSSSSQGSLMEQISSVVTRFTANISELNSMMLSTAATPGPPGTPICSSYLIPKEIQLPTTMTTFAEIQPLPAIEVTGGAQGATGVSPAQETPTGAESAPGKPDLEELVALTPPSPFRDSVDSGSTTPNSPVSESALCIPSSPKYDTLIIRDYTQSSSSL
Chain of Adenosine receptor A3 (Homo sapiens) (P0DMS8 whole entry): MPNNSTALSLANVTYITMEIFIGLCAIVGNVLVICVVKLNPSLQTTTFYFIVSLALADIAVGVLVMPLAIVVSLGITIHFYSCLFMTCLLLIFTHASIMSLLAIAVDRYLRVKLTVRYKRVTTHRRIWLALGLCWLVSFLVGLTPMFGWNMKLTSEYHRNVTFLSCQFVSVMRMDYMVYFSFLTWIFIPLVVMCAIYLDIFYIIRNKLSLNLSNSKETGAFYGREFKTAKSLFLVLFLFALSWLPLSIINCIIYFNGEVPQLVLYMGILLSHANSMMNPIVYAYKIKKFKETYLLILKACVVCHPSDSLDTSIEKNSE
Chain of Prostaglandin E2 receptor EP4 subtype (Homo sapiens) (P35408 whole entry): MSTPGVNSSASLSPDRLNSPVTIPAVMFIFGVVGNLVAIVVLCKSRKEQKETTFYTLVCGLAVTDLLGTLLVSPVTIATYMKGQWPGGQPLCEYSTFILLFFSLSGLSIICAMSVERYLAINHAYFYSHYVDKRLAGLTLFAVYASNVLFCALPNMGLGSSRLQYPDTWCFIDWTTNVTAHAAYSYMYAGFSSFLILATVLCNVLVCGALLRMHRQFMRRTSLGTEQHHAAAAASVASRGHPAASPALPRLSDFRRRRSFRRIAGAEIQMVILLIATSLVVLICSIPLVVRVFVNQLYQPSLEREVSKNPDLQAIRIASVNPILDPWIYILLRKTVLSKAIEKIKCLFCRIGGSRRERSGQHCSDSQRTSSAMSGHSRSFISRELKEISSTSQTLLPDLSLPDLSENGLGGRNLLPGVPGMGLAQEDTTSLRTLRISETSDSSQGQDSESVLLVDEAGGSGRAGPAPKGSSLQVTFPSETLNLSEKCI
Chain of Histamine H3 receptor (Homo sapiens) (Q9Y5N1 whole entry): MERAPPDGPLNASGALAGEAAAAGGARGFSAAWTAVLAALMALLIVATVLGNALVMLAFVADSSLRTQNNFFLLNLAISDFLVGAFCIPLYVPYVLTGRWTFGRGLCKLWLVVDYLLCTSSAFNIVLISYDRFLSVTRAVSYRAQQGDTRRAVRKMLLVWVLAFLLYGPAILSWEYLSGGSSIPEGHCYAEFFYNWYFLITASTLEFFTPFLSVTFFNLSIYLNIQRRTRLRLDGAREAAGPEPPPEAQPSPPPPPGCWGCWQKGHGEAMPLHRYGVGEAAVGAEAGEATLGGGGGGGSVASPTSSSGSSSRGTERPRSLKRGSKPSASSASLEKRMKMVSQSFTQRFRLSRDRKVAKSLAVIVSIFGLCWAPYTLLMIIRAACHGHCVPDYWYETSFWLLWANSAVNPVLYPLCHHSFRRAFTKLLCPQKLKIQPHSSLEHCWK
Chain of Alpha-1A adrenergic receptor (Rattus norvegicus) (P43140 whole entry): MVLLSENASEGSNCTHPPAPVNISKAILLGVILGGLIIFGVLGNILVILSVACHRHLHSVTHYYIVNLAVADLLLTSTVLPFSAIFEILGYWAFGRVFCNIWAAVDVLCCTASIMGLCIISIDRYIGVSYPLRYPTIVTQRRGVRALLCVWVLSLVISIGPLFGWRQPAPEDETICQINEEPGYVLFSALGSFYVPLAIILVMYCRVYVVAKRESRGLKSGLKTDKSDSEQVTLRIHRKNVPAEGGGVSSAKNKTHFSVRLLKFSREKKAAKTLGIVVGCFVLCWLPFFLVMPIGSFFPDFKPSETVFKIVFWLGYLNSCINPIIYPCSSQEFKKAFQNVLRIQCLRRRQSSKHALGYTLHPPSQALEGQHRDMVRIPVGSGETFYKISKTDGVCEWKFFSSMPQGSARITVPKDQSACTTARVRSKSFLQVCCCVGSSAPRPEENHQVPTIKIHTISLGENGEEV
Chain of D(1A) dopamine receptor (Homo sapiens) (P21728 whole entry): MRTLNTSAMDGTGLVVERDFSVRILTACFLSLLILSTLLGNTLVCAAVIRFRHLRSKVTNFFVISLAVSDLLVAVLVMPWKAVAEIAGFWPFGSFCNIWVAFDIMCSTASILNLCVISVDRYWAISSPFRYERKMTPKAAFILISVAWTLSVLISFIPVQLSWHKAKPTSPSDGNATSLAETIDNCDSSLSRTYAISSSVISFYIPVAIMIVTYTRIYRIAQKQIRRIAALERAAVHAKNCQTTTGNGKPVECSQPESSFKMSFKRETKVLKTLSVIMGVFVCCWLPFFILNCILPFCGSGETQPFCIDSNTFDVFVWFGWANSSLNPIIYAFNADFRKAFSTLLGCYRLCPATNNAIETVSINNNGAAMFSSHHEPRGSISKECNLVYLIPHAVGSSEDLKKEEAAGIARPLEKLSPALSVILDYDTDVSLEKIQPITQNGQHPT
Chain of Endothelin receptor type B (Homo sapiens) (P24530 whole entry): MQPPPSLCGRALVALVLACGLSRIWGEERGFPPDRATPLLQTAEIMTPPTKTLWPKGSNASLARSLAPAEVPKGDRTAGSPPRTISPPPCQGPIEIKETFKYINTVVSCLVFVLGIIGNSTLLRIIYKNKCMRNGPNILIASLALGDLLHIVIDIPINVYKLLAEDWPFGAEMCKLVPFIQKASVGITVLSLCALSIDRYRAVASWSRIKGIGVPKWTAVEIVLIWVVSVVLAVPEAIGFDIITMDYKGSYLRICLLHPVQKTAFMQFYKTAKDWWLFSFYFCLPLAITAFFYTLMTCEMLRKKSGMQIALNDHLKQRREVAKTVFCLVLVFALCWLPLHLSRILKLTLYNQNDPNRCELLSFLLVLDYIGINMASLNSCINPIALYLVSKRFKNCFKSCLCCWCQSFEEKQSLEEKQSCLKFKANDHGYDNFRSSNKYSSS
Chain of Kappa-type opioid receptor (Homo sapiens) (P41145 whole entry): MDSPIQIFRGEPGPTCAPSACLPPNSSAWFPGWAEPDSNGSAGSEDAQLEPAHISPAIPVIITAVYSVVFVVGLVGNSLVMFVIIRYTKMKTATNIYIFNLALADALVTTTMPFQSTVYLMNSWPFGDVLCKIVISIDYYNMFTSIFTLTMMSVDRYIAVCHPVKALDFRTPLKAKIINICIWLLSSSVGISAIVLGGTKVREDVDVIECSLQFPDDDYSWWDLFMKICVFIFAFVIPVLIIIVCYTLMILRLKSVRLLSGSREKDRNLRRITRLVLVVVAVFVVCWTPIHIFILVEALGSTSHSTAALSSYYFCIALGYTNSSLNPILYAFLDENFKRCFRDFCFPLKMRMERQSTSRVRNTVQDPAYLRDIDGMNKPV
Chain of Cannabinoid receptor 1 (Homo sapiens) (P21554 whole entry): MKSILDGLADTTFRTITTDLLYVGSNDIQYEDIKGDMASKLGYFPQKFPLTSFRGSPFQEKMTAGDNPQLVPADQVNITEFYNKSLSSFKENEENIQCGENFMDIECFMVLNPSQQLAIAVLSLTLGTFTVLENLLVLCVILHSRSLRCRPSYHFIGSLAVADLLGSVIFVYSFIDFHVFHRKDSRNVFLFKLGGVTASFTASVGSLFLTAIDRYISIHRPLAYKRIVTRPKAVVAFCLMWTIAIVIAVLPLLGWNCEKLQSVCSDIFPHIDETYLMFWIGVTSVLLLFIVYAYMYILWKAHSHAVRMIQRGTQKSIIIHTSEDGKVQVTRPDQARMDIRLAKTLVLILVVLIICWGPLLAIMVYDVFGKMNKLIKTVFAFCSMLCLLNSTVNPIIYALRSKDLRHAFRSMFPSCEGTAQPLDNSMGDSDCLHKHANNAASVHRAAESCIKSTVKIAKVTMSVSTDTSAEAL

With COc1ccc(-c2c(C)nn3c(C(F)(F)F)cc(C)nc23)c(F)c1F the inhibition [1] was under 50%, the inhibition [2] was under 50% and the inhibition [3] was under 50%. It also gave an inhibition [4] of under 50%, an inhibition [5] of under 50% and an inhibition [6] of under 50%. It also gave an inhibition (Rattus norvegicus [7]) of under 50%, an inhibition [8] of under 50% and an inhibition [9] of under 50%. For the same compound, the inhibition [10] was under 50%, the inhibition [11] was under 50% and the inhibition [12] was under 50%. The EC50 [13] was over 10 µM, the inhibition (Rattus norvegicus [14]) was under 50% and the inhibition [15] was under 50%. It also gave an inhibition (Mus musculus) of under 50%, an IC50 [16] of over 10 µM and an inhibition [17] of under 50%. The inhibition [18] was under 50%, the Time (Rattus norvegicus [19]) was 2 h and the inhibition (Rattus norvegicus [20]) was “inactive”. It also gave an inhibition [21] of under 50%, an IC50 (Cytochrome P450 2C9) of 24.7 µM and an inhibition [22] of under 50%. For the same compound, the inhibition [23] was under 50%, the inhibition [24] was under 50% and the inhibition at 10 µM [25] was under 50%. It also gave an inhibition (Mesocricetus auratus) of under 50%.
